Assay [1] concerns the target Sodium- and chloride-dependent GABA transporter 1 (Homo sapiens) (UniProt P30531). Conditions: 1 uM.
Assay [2] has the same target. As to the kind of experiment: Inhibition of human GAT1 expressed in HEK293 cells assessed as reduction in [3H]GABA uptake preincubated for 25 mins followed by [3H]GABA addition and measured after 4 mins by liquid scintillation counting method. The assay is classed as cell-based.
Assay [3] has the same target. The following applies: 100 nM.
In assay [4] the test system is Betaine/GABA transporter BGT1 (Mus musculus). As to the kind of experiment: Inhibition of mouse GAT2 expressed in HEK293 cells assessed as reduction in [3H]GABA uptake at 100 uM preincubated for 25 mins followed by [3H]GABA addition and measured after 10 mins by liquid scintillation counting method relative to control.
The target in assay [5] is Sodium- and chloride-dependent GABA transporter 1 (Homo sapiens) (UniProt P30531). As to the kind of experiment: Non-competitive inhibition of human GAT1 expressed in COS cells assessed as reduction in [2H6]GABA uptake by measuring [2H6]GABA Bmax at 10 uM preincubated for 25 mins followed by [2H6]GABA addition and measured after 4 mins […] (reference value: 79.5 +/- 5 pmol/mg). The assay is classed as cell-based.
Chain of Sodium- and chloride-dependent GABA transporter 1 (Homo sapiens) (P30531 whole entry, looked up): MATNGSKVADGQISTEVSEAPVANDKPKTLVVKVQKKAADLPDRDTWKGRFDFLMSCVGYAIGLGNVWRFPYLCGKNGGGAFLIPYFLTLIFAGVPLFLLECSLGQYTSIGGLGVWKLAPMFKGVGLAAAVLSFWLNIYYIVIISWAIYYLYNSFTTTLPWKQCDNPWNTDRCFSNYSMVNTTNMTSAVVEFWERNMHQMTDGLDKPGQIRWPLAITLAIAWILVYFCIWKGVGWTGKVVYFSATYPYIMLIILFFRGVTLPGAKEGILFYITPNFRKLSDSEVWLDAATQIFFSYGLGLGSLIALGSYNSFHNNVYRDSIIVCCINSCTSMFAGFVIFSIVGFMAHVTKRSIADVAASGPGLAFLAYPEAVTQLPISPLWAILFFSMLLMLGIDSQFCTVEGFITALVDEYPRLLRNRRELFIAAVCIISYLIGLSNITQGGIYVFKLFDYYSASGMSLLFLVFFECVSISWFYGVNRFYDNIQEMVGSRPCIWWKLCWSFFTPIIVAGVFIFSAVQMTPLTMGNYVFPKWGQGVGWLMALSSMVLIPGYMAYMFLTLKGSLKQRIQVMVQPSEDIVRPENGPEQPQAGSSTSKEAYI

The target in assay [6] is Sodium- and chloride-dependent GABA transporter 1 (Mus musculus) (UniProt P31648). As to the kind of experiment: Inhibition of NO711 binding to mouse GAT1 expressed in HEK293 cell membranes assessed as residual binding at 1 uM preincubated for 4 hrs followed by NO711 addition and measured after 40 mins by LC-ESI-MS/MS analysis relative to control. The essentials:
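Single hydrazones formed in situ in the presence of mouse GAT1 from one aldehyde (1.0 µM) and hydrazine (200 µM). Formation ran 4 h, then NO711 MS marker was added for 40 min. Specifically bound NO711 was freed from the target and quantified by LC-ESI-MS/MS. Results are % remaining specific binding, means±SD of four replicates.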

Assay [7] shares this target. Briefly: Inhibition of mouse GAT1 expressed in HEK293 cells assessed as reduction in [3H]GABA uptake at 100 uM preincubated for 25 mins followed by [3H]GABA addition and measured after 4 mins by liquid scintillation counting method relative to control. The assay is classed as cell-based.
The target of assay [8] is T1, GABA transporter 4 (Mus musculus) (UniProt P31650).
T1 sequence (whole entry): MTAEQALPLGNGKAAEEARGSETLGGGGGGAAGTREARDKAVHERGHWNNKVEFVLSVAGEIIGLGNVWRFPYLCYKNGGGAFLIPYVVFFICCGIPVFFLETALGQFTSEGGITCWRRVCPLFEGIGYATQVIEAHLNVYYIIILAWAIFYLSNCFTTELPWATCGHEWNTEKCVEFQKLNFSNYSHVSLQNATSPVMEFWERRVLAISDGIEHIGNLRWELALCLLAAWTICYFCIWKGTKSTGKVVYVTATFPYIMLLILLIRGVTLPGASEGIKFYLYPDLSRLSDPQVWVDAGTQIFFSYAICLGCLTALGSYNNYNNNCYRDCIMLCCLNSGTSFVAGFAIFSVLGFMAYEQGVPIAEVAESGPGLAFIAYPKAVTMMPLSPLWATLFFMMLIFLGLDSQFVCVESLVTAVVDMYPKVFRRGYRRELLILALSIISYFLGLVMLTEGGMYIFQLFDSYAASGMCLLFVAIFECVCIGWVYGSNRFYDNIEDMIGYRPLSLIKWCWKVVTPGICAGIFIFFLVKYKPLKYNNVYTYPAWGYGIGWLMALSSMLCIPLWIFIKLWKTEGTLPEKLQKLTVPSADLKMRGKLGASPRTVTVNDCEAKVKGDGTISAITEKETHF
As to the kind of experiment: Inhibition of mouse GAT4 expressed in HEK293 cells assessed as reduction in [3H]GABA uptake at 100 uM preincubated for 25 mins followed by [3H]GABA addition and measured after 4 mins by liquid scintillation counting method relative to control. The assay is classed as cell-based.

The subject of assay [9] is Slc6a13 GABA transporter mGAT3 (Mus musculus). As to the kind of experiment: Inhibition of mouse GAT3 expressed in HEK293 cells assessed as reduction in [3H]GABA uptake at 100 uM preincubated for 25 mins followed by [3H]GABA addition and measured after 4 mins by liquid scintillation counting method relative to control.
Assay [10] addresses Sodium- and chloride-dependent GABA transporter 1 (Homo sapiens) (UniProt P30531). Briefly: Non-competitive inhibition of human GAT1 expressed in COS cells assessed as reduction in [2H6]GABA uptake by measuring [2H6]GABA Bmax at 1 uM preincubated for 25 mins followed by [2H6]GABA addition and measured after 4 mins […] (reference value: 79.5 +/- 5 pmol/mg). The assay is classed as cell-based.

Activity calls are given as the source filed them. The rule behind the calls is not given here.

As for `Cc1ccsc1C(=CCCN1CCC[C@@H](C(=O)O)C1)c1sccc1C`, the Bmax in assay [1] was 81 pmol/mg; in [3], 79.9 pmol/mg. The inhibition entry in assay [2] was “Active”.

Consider `O=C(O)[C@H]1CNC[C@@H](CN/N=C/c2ccc(-c3cc(C(F)(F)F)cc(C(F)(F)F)c3)o2)C1` (racemic), for which the inhibition is 84% in assay [4], 50% in assay [7], 79% in assay [8] and 65% in assay [9]. The Bmax in assay [5] turned out to be 38.9 pmol/mg; in assay [10] it was 57.1 pmol/mg. In assay [6], the Activity came out at 32%. In addition, the inhibition result in assay [2] is “Active”.

In the case of `O=C(O)[C@H]1CNC[C@@H](CN/N=C/c2ccc(-c3cccc4ccccc34)o2)C1` (racemic), the inhibition in [4] was 64%. For the same compound, the Bmax in assay [5] was determined as 28.3 pmol/mg; in assay [10] it was 48.4 pmol/mg. Further, the Activity in [6] was found to be 16%. Further, in assay [2], the inhibition entry is “Active”.

Turning to `O=C(O)[C@H]1CNC[C@@H](CN/N=C/c2ccc(-c3ccc(C(F)(F)F)cc3Cl)o2)C1` (racemic), the inhibition in assay [4] came to 65%; in assay [8] it was 53%; in assay [9], 59%. For the same compound, in [6], the Activity was determined as 40%. In addition, the inhibition result in [2] is “Active”.

Values taken from ChEMBL document CHEMBL4371014, “Novel Allosteric Ligands of γ-Aminobutyric Acid Transporter 1 (GAT1) by MS Based Screening of Pseudostatic Hydrazone Libraries” (J Med Chem, 2018).
